This note sets out measurements from ChEMBL document CHEMBL4513216, “Probing the Open Global Health Chemical Diversity Library for Multistage-Active Starting Points for Next-Generation Antimalarials” (ACS Infect Dis, 2020).

A short description of the data set: Toxicity liver stage against HepG2, at 10uM. Type of data set: cell-based. Also noted: test concentration 10 uM, cell line HepG2-A16-CD81EGFP. The settings on record: human, HepG2-A16-CD81EGFP cells; read-out: INHIBITION
Summed up: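 Uninfected HepG2-A16-CD81EGFP cells, 3 × 10^3 per well, 1536-well, plated on prespotted compound at 10 μM final, parasite-free screening media added to match infected plates; puromycin 10 μM positive, DMSO 0.5% negative; run in parallel with 48 h PbLuc assay at 37 °C, 5% CO2; viability by CellTiter-Glo luminescence, normalized to controls.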
On to `Cc1nc(CC(=O)N2c3ccccc3OCC2C)cs1` (configuration not stated), for which the cytotoxicity at 10 µM was -6.53%.
The same measure for `Cc1noc(C)c1CCc1nc(C2CCOC2)no1` (configuration not stated): -4%; for `CS(=O)(=O)c1ccc(NC(=O)CSc2ccc3c(c2)CCC3)cn1`: 11.8%; for `CC(C)c1noc(CN(C)C(c2ccc(F)cc2)c2cccnc2)n1` (configuration not stated): 5.66%.
For the compound `Cc1cnn(CC2CN(CC(=O)NCc3ccccn3)CCO2)c1` (configuration not stated), the cytotoxicity at 10 µM is -5.8%.
The same measure for `COCCN1CC[C@@H](O)[C@@H]1Cc1ccccc1`: 3.67%; for `Nc1cc(-c2cc(O)cc(C(=O)O)c2)c2cc[nH]c2n1`: 6.77%; for `c1ccc(-n2cc(CN3CCCC3Cn3cncn3)nn2)cc1` (configuration not stated): -0.0716%.
As for `COc1cc(N2C[C@@H]3COC[C@]3(COCc3ccccn3)C2)ncn1`, the cytotoxicity at 10 µM is -73.2%.
Turning to `O=C(c1ccc2c(c1)CCO2)N1CCN(c2ncccn2)CC1`, the cytotoxicity at 10 µM turned out to be 8.92%.
The same measure for `O=C(c1cnc(COc2ccccc2)nc1O)N1CCC(F)(F)CC1`: -3.11%.
The same measure for `COCc1nn(Cc2ccc(Cl)s2)c(=O)o1`: 1.97%.
The same measure for `Cn1ncc(NC(=O)Cn2cc(-c3ccc(F)cn3)cn2)n1`: 7.16%; for `Cc1ncc(C)c(N2CCCC(CO)(Cc3cccc(Cl)c3)C2)n1` (configuration not stated): 59.4%.
Consider `Cc1noc(C)c1CN1CCCC1C(=O)OCc1ccccc1` (configuration not stated), for which the cytotoxicity at 10 µM stood at 3.23%.
As for `CCn1cnnc1CNC(=O)N1CCC(OCc2ccccc2)CC1`, the cytotoxicity at 10 µM is -5.26%.
In the case of `O=C(NC1CCNCC1)C1(N2CCCCC2)Cc2ccccc2C1`, the cytotoxicity at 10 µM was -5.47%.
The same measure for `CNCCNc1nccc(-c2cn(C)nc2C)n1`: 2.35%.
The same measure for `CCOC(=O)C1CCN(c2cc(C(=O)N3CCCCC3)nc(C)n2)CC1`: -4.17%; for `CC(C)CN1CCc2[nH]cnc2C12CCN(C(=O)c1ccccn1)CC2`: -11.6%.
Consider `Cn1cc(CN2CCCN(C(=O)c3cc(Cl)cn3C)CC2)cn1`, for which the cytotoxicity at 10 µM is -1.63%.
The same measure for `c1ccc(CN2Cc3[nH]nc(COc4cccnc4)c3C2)nc1`: -109%; for `CC(Oc1ccc2c(c1)OCO2)C(=O)N1CCC(N2CCCC2)CC1` (configuration not stated): -4.63%; for `COc1c(C)cnc(CNCC(C)C)c1C`: -0.135%.
Regarding `O=C(c1ccc2[nH]cnc2c1)N1CCCC1Cn1cccn1` (configuration not stated), the cytotoxicity at 10 µM is -10%.
The same measure for `CC(Oc1ccc2c(c1)OCO2)C(=O)N1CCC(c2ncc[nH]2)CC1` (configuration not stated): -2.58%; for `O=C(NCc1ccccc1)N1CCC(Oc2ncccc2Br)CC1`: 18.3%; for `Cc1nnc2n1CCN(C(=O)c1cc3cc(F)ccc3[nH]1)C2`: 3.28%.
Consider `O=C(NC[C@H]1OC[C@@H](NCc2ccccn2)[C@@H]1O)c1ccc(F)cc1`, for which the cytotoxicity at 10 µM is -2.65%.
For the compound `CC(Nc1nc(-c2ccncc2)nc2c1CCNC2)c1ccccc1` (configuration not stated), the cytotoxicity at 10 µM was -9.94%.
The same measure for `CCOCC(=O)Nc1cc(-c2cccc(F)c2F)n[nH]1`: 0.107%; for `Cn1ncc2c(NC3CN4CCC3CC4)nc(-c3ccncc3)nc21` (configuration not stated): 41.1%; for `COCc1nc(C(=O)N2CCN(Cc3cc(C)on3)CC2)cs1`: -15%.
The same measure for `Cc1cc(C(=O)N2CCCC2)ccc1NCc1nc(CC(C)C)no1`: -4.09%.
As for `CN1CCC2(COCc3cnc(N4CCOCC4)nc32)C1` (configuration not stated), the cytotoxicity at 10 µM is -6.13%.
Consider `CS(=O)(=O)NCc1cnc2n1CCN(Cc1ccsc1)CC2`, for which the cytotoxicity at 10 µM was -7.96%.
As for `O=C1COc2cccc(OCc3ccccn3)c2N1`, the cytotoxicity at 10 µM was found to be 2.2%.
The same measure for `Cc1nc(C)n(CC2CN(Cc3cccc4ccccc34)CCO2)n1` (configuration not stated): -2.64%; for `CC1CCN(C(=O)C(C)n2cc(Br)cn2)CC1` (configuration not stated): 11.3%.
For `Cc1ccc(Cn2ccc(NS(C)(=O)=O)n2)cc1`, the cytotoxicity at 10 µM is -12.2%.
The same measure for `CCCc1ccc(CN2CCC3(CC2)CNC(=O)C3)o1`: -3.71%; for `CS(=O)(=O)N1CCC(NC(=O)COc2cccc(Cl)c2)CC1`: -5.59%.
Turning to `CCn1ncc2c1CCCC2NCc1cccc2c1OCCCO2` (configuration not stated), the cytotoxicity at 10 µM is -13.4%.
The same measure for `c1cncc(COCc2nnc3n2CCN(Cc2ccoc2)C3)c1`: -11.2%; for `COc1ccc(CCC(=O)N(C(C)C)C2CCOCC2)cc1`: -11.8%; for `COc1cccc(CN(C)Cc2nc(C(C)C)no2)c1`: -43.6%.
For `CC(C)c1nc(C2CCCN2CCNS(C)(=O)=O)no1` (configuration not stated), the cytotoxicity at 10 µM was found to be 3.33%.
As for `CCOc1ccc(C2CCCN2C(=O)NCCn2ccnc2)cc1` (configuration not stated), the cytotoxicity at 10 µM was 0.632%.
The same measure for `O=C(Nc1nc2c(s1)CN(C(=O)NCc1cccs1)CC2)C1CC1`: -0.707%; for `Fc1ccc(CNC2CCN(CCc3ccncc3)CC2)cc1F`: -12.6%; for `CC1(C(N)=O)CN(CC2CCOCC2)CCO1` (configuration not stated): -0.74%.
The same measure for `CN(C)C(=O)c1c[nH]nc1-c1ccc(CNC(=O)c2cnccn2)cc1`: -0.56%; for `NC1CCCCN(Cc2cc(C3CCCCC3)no2)C1` (configuration not stated): -14.1%; for `Cc1nnc(NC(=O)NCC(C)N2CCOCC2)s1` (configuration not stated): -10.6%.
The same measure for `COc1ccc(F)cc1C(=O)C1CCCN(Cc2ccc(C)s2)C1` (configuration not stated): -1.84%; for `Cc1ncncc1C(=O)N1CCOC(c2nc(C(C)C)n[nH]2)C1` (configuration not stated): -4.98%.
Take `Cc1ccc(O)c(C(=O)N2CCC3(CCCNC3)C2)c1` (configuration not stated): the cytotoxicity at 10 µM was -10.2%.
For `CN(Cc1nc(-c2cccnc2)no1)C(=O)c1cnc2n1CCCC2`, the cytotoxicity at 10 µM is 6.32%.
The same measure for `CSCC(=O)N1CCCN(c2ccccc2C)CC1`: 8.14%; for `O=C(O)[C@@H]1CN(C(=O)c2ccc3[nH]nnc3c2)C[C@H]1c1ccccc1`: -130%.
The same measure for `Cc1ccc(CN2CC[C@H]3[C@@H]2CCC(=O)N3CCN2CCCC2)s1`: 3.01%; for `O=C(NCC1CC(=O)N(CCc2ccccc2)C1)c1c(F)cccc1F` (configuration not stated): 9.52%.
Consider `Cc1csc(CN2CC[C@@](O)(C3CCOCC3)[C@H](C)C2)n1`, for which the cytotoxicity at 10 µM was found to be 4.48%.
The same measure for `CN1CCN(c2ncccn2)CC1C(N)=O` (configuration not stated): 15.4%; for `Cc1cc(N2CCOC(C(F)(F)F)C2)nc(-c2ccccc2)n1` (configuration not stated): -1.23%.
The same measure for `COc1ccc(CN2CCC3(CC2)CN(c2ccccn2)CCO3)cc1`: 2.87%; for `Cc1ccc(NC2CCN(C(=O)CCc3cscn3)CC2)nn1`: -9.2%; for `CN(C[C@@H]1CCC[C@@H]2CN(Cc3cccnc3)C[C@@H]21)C1CC1`: 8.01%.
The same measure for `C[C@@H]1CN(c2ccc(Cl)cn2)CC[C@@]1(O)C1CCOCC1`: -2.54%; for `Cc1noc(C)c1C(=O)N1C[C@@H]2COC[C@]2(COc2ccccn2)C1`: 2.47%; for `Cn1cc(N2CCCC(NCc3cccc4c3OCCCO4)C2)cn1` (configuration not stated): -8.58%.
In the case of `CNC(=O)NCC1CCC2(CCN(c3ncccn3)CC2)CO1` (configuration not stated), the cytotoxicity at 10 µM was -107%.
The same measure for `CCCn1nc(C)c(CN(CCN(C)C)Cc2ccccn2)c1C`: -0.641%.
The same measure for `CC(C)Cc1nc(CN2CCC3(CCCO3)CCC2=O)no1` (configuration not stated): 1.95%.
For `Cc1ccccc1C1(C(=O)NCCN2CCCC2)CCOCC1`, the cytotoxicity at 10 µM was -7.54%.
The same measure for `COc1cccc(Cc2nc3c([nH]2)CC(C)(C)CNC3=O)c1OC`: -2.88%; for `Cc1cc(C(=O)N[C@@H]2CCC[C@@H](N3CCOCC3)[C@@H]2O)no1`: -1.61%.
The same measure for `CNc1cc2c(nn1)CCN(C(=O)c1cc(C)n(C3CC3)c1C)C2`: -14.4%; for `N#CC1(NC(=O)c2ccc(-c3nc(C4CC4)n[nH]3)cc2)CCSC1` (configuration not stated): 4.39%; for `Cc1nc(N2CCCC2)nc2c1CN(C(=O)c1ccco1)CC2`: 5.29%.
The same measure for `CC1CCC(O)(CSc2nnnn2C)CC1` (configuration not stated): -8.03%; for `O=C(c1ccccc1F)N1CCCn2c(CN3CCCCC3)nnc2C1`: -71.5%; for `COC(=O)CCC(=O)N1CCc2[nH]nc(-c3ccc(F)c(F)c3)c2C1`: 0.604%.
For `CCN1CC(C(=O)N2CCc3cc(C(N)=O)n(C)c3C2)CC1=O` (configuration not stated), the cytotoxicity at 10 µM was -47.5%.
The same measure for `Cc1noc([C@H]2C[C@@H]3CCN(C(=O)c4cccn4C)C[C@H]3O2)n1`: -103%; for `COc1cc2nc(C)n(CC(=O)NCCCN(C)C)c(=O)c2cc1OC`: 2.11%; for `Cn1ccc(N2CCCC(NC(=O)c3ccsc3)C2=O)n1` (configuration not stated): -3%.
Turning to `CCc1nc(CN2CCOC(Cn3cncn3)C2)no1` (configuration not stated), the cytotoxicity at 10 µM is -5.71%.
The same measure for `CN(Cc1nnc(C2CC2)n1C)C1CCN(CCS(C)(=O)=O)C1` (configuration not stated): 0.918%.
In the case of `Cc1nsc(NC(=O)N2CCC(C(C)(C)O)CC2)n1`, the cytotoxicity at 10 µM was 17.5%.
Take `CN(C)S(=O)(=O)c1ccc(CN2CCC(c3ccccc3)C2)o1` (configuration not stated): the cytotoxicity at 10 µM is 17.5%.
As to `c1ccc(OC[C@H]2CCC[C@]23CN(Cc2nccs2)CCO3)nc1`, the cytotoxicity at 10 µM amounted to 3.34%.
As for `CCc1nc2c(c(NCc3cc(-c4cccnc4)no3)n1)CCNCC2`, the cytotoxicity at 10 µM was 0.811%.
The same measure for `Cc1cc(C(=O)N2CCn3nc(C(=O)NC4CC4)cc3C2)nc(C)n1`: 1.15%.
Consider `Cc1ccc(CNC(=O)CN2CCCC(Cn3cncn3)C2)cc1` (configuration not stated), for which the cytotoxicity at 10 µM is -11.5%.
Regarding `O=C1CC2(CCN(S(=O)(=O)c3cccs3)C2)CN1c1ccccc1` (configuration not stated), the cytotoxicity at 10 µM is 5.08%.
Consider `CC(C)CC(=O)N1CCCC1c1nccnc1Nc1ncccn1` (configuration not stated), for which the cytotoxicity at 10 µM was -13.8%.
